Compound activity (PubChem)
A selection: hits, their analogues and other compounds. The true share with any hit is near 4.5%.
TAAR1 antagonist – antagonists of human TAAR1; inhibition, % at 3 µM; CHO RD-HGA16 TAAR1, Fluo-8 calcium fluorescence, antagonist; 360,000 tested, 1.5% active; AID 624466; Q96RJ0;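 active = inhibition above a per-plate cutoff, the mean inhibition of test compounds on that plate plus 3 SD, cut at about 49% in these data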;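 also: 0% = DMSO plus EC80 beta-PEA response and 100% = DMSO alone without agonist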
Target sequence (Q96RJ0 whole entry, looked up): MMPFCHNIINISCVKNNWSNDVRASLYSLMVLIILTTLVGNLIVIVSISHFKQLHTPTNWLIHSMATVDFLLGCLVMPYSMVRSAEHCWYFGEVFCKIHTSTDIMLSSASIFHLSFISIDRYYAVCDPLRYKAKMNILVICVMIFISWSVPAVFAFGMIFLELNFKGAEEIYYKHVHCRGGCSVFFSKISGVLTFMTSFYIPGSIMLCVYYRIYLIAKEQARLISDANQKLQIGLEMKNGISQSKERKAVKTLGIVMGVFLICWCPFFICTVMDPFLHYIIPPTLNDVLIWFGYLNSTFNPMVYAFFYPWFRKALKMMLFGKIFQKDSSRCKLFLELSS
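Assay system: RD-HGA16 CHO cells with stable hTAAR1 and Gα16 / Reagent: EC80 β-phenethylamine stimulus / Doses: 3 µM, single point / Timing: dye loading 75 min at 37 °C, then 30 min room temperature / Measured by: Fluo-8 intracellular calcium dye fluorescence, real-time kinetic reads / Controls: vehicle wells and EC80 agonist wells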
CHO parental Ca – counter-screen: ATP calcium response change in parental CHO cells; parental CHO-K1, ATP-induced calcium, Fluo-8 fluorescence; inhibition, % at 5.6 µM; 330,000 tested, 0.63% active;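 active = inhibition above that plate's mean sample inhibition plus 3 SD, cut at about 26% in these data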;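 also: 0% = ATP-challenged DMSO wells and 100% = DMSO wells without ATP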
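material = parental CHO cells | also added = ATP as calcium-mobilizing challenge | dosing = single point at 5.6 µM | detection = intracellular calcium via Fluo-8 no-wash fluorescent dye | read-out = % inhibition | benchmarks = low control ATP plus DMSO, high control DMSO only | repeats = one well per compound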
TAAR1 ag – human TAAR1 agonism; Q96RJ0; CHO RD-HGA16 TAAR1, Fluo-8 calcium fluorescence; vehicle wells 0%, saturating PEA agonist 100%; activation, % at 3 µM; 360,000 tested, 0.99% active; AID 624467;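 active = activation above the mean activation of all test compounds in the run plus 3 SD, cut at about 38% in these data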
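Assay system: CHO-derived RD-HGA16 cells with stable Gα16 and human TAAR1; timing: 17-24 h seeding, 75 min 37 °C dye, 30 min RT; read-out: % activation from peak over basal fluorescence ratio, DMSO-to-PEA scaled; measured by: kinetic Fluo-8 calcium fluorescence; benchmarks: low control DMSO, high control PEA (EC100); doses: 3 µM single concentration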
OX1R antag-1 – blocks the human orexin 1 receptor. O43613. OX1R-expressing cells, FRET antagonist read-out. inhibition, % at 6.6 µM. 330,000 tested, 1.8% active. AID 485270; in the data active = inhibition mostly above about 38%, no sharp cut-off; inactive = mostly below about 40%;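 also: 0% = agonist challenge alone and 100% = reference antagonist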
GPR7 antagonist – human neuropeptides B/W receptor 1 antagonism; P48145; GPR7-expressing cells, fluorescence antagonist assay; inhibition, % at 4.4 µM; 290,000 tested, 1.1% active; AID 1861; in the data active = inhibition above about 16%, passing the limit was not always enough;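 also: cells stimulated with the agonist NPW; 0% = agonist with vehicle and 100% = vehicle without agonist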
Target sequence (P48145 whole entry, looked up): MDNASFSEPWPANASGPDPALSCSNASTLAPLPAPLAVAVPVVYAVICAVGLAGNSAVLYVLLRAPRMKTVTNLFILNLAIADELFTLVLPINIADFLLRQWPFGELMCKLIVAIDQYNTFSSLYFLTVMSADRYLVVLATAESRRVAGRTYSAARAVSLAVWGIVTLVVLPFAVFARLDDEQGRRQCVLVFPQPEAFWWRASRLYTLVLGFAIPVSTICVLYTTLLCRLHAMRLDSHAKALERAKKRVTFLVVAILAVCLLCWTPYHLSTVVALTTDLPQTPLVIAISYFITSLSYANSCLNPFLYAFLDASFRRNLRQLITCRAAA
OX1R antag-2 – antagonists of human orexin 1 receptor; inhibition, % at 5 µM; AID 434989; O43613; CHO/OX1R cells, Fluo-8 calcium fluorescence, orexin A; 330,000 tested, 0.43% active;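 active = inhibition above its plate's threshold, mean inhibition of all tested compounds on the plate plus 3 SD, cut at about 37% in these data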;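 also: 0% = orexin A challenge wells and 100% = SB-334867-A antagonist wells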
TAAR1 nonsel count – nonselective antagonist in TAAR1 antagonist counter-screen; shares compounds with TAAR1 antagonist; counterscreen cell line, calcium fluorescence, antagonist mode; inhibition, % at 3 µM; 2,400 tested, 77% active; AID 651780; in the data active = inhibition above about 22%;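 also: CHO-Ga16 host cells stimulated with ATP at an EC80 level; 0% = agonist EC80 plus vehicle and 100% = vehicle without agonist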
TAAR1 ant conf – confirmation of human TAAR1 antagonists. TAAR1-expressing cells, fluorescence antagonist read-out. inhibition, % at 3 µM. shares compounds with TAAR1 antagonist. AID 651785. 2,400 tested, 40% active; in the data active = inhibition above about 49%;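 also: CHO-Ga16 host cells challenged with agonist PEA near its EC80; 0% = agonist at EC80 plus vehicle and 100% = vehicle with no agonist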
Ga16 nonsel ag – counter-screen for TAAR1 antagonists: nonselective Ga16 agonists. shares compounds with TAAR1 antagonist. Ga16-expressing cells, calcium fluorescence, agonist counterscreen. activation, % at 3 µM. 2,400 tested, 18% active; in the data active = activation above about 12%;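 also: 0% = vehicle wells and 100% = saturating stimulus response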
TAAR1 ag count – activates human TAAR1 in antagonist counter-screen; hTAAR1 cell line, fluorescence activation, agonist mode; shares compounds with TAAR1 antagonist; 2,400 tested, 2% active; AID 651955; activation, % at 3 µM; in the data active = activation above about 37%;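 also: CHO cells stably expressing TAAR1 with calcium dye readout; 0% = DMSO vehicle and 100% = full agonist response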
Numbers without * were called inactive; nt = no result shown; ! = not active in a repeat.

SMILES	TAAR1 antagonist	CHO parental Ca	TAAR1 ag	OX1R antag-1	GPR7 antagonist	OX1R antag-2	TAAR1 nonsel count	TAAR1 ant conf	Ga16 nonsel ag	TAAR1 ag count
COc1cccc(C(=O)Nc2ccc(C(=O)c3ccccc3)cc2)c1	67*	9	7	40	8	19	32*	41	8	2
NC(Cc1ccc(C(F)(F)F)cc1)c1csc(Nc2ccc(C(=O)NCc3ccco3)cn2)n1 (stereo not drawn)	26	nt	20	nt	nt	nt	nt	nt	nt	nt
Cc1ccc(OCC(=O)Nc2cccc(-c3nnc(-c4ccccc4)o3)c2)cc1	69*	-3	15	-3	0	-8	35*	65*	7	4
CN(C)CCNc1ccc2ncn3c4ccc(O)cc4c(=O)c1c23	8	nt	0	nt	nt	nt	nt	nt	nt	nt
O=C(CN1C(=O)c2cccnc2Oc2ccc(Cl)cc21)NCCCc1ccccc1	84*	-17	8	28	-19	-21	32*	56*	9	9
CC(C)CC(C(=O)NC1CCCCC1)N(Cc1ccccc1)C(=O)c1snc(C(N)=O)c1N (stereo not drawn)	4	-27	4	22	-9	-33	nt	nt	nt	nt
CCCCSc1cc(C)nc(N)n1	-25	8	0	6	-14	-4	nt	nt	nt	nt
COC(=O)c1cc2c(c3c4cc(OC)ccc4n(C(=O)c4ccccc4)c13)C(=O)N(Cc1ccco1)C2	65*	nt	15	nt	nt	nt	29*	50*	7	6
O=C(NCc1nc2ccccc2[nH]1)C1=C[C@@H](c2ccc(C(F)(F)F)cc2)C[C@@H](OCc2ccc(CO)cc2)O1	52*	-5	12	10	nt	-22	25*	23	5	6
Cc1cc(NC(=O)c2ccc3c(c2)OCCO3)ccc1NC(=O)c1cc2ccccc2o1	85*	0	23	4	0	-19	38*	73*	9	24
COc1cccc(NC(=O)C2CCN(C(=O)[C@@H]3Cc4ccccc4CN3C(=O)OC(C)(C)C)CC2)c1	53*	-15	15	5	-8	-15	24*	44	10	15
O=c1cnnc(Nc2cccc(C(F)(F)F)c2)[nH]1	9	-9	11	7	-10	-2	nt	nt	nt	nt
O=c1[nH]c(CSc2nnc(-c3cccnc3)n2C2CCCCC2)nc2ccccc12	65*	-3	23	6	-8	-6	28*	56*	11	14
Cc1ccc(CNc2nc(N)c([N+](=O)[O-])c(NCCO)n2)cc1	-1	-25	8	21	-16	-27	nt	nt	nt	nt
O=C(NCc1ccccc1Cl)c1ccc(Br)o1	104*	-8	-3	27	3	-16	1	-7	-1	1
O=C(CCc1nnc(COc2ccccc2)o1)NCc1ccccc1C(F)(F)F	-10	-19	-1	1	1	-23	nt	nt	nt	nt
CC(C)(C)OC(=O)NCCCC[C@H](NC(=O)c1[nH]cnc1C(=O)Nc1ccc(CNC(=O)OC(C)(C)C)cc1)C(=O)OC(C)(C)C	65*	-32	13	25	nt	-41	28*	49*	8	7
O=C(COC(=O)c1ccc(S(=O)(=O)N2CCCC2)cc1)Nc1ccccc1	-14	0	10	7	nt	-4	nt	nt	nt	nt
CN(C(=O)c1cccc(NC(=O)Cc2ccc(NC(=O)C3CCN(C(=O)CCc4ccccc4)CC3)cc2)c1)C1CCC1	-22	nt	0	nt	nt	nt	nt	nt	nt	nt
O=C(CCc1ccccc1)N[C@@H]1c2ccccc2CC[C@@H]1OCc1ccccc1	53*	-21	9	22	nt	11	10	16	-1	-2
CCCCCCCCN1C(=O)[C@H](CC(=O)NCCCOCCCC)C[C@@]2(C(=O)OC)CC(C)(C)CC=C12	-35	nt	-1	nt	nt	nt	nt	nt	nt	nt
O=C(NCC[C@@H]1CC[C@@H](NS(=O)(=O)Cc2ccccc2)[C@@H](CO)O1)C1CC1	-19	nt	1	nt	nt	nt	nt	nt	nt	nt
Cn1cccc1/C=N\NC(=O)C1COc2ccc(C(C)(C)C)cc2O1 (stereo not drawn)	51*	-15	0	8	-14	-3	25*	39	7	1
Oc1c(Br)cc(Br)cc1C=NCc1ccc(F)cc1	52*	-8	5	-29	-7	-7	27*	28	1	14
O=C(CCCCCN1C(=O)[C@@H]2Cc3ccccc3CN2C1=O)Nc1cccc(F)c1	67*	-10	8	12	2	-33	42*	60*	13*	10
SMILES	TAAR1 antagonist	CHO parental Ca	TAAR1 ag	OX1R antag-1	GPR7 antagonist	OX1R antag-2	TAAR1 nonsel count	TAAR1 ant conf	Ga16 nonsel ag	TAAR1 ag count
COc1ccc(C(=O)OCC(=O)N2CCCCC2)cc1[N+](=O)[O-]	-9	-5	3	20	-2	-11	nt	nt	nt	nt
O=C(NCc1ccccc1)C1=C[C@H](c2ccc3c(c2)OCO3)C[C@H](OCc2ccc(CO)cc2)O1	59*	-12	10	30	nt	-13	25*	32	3	3
Cc1cc(C(=O)N/N=C/c2cccc([N+](=O)[O-])c2O)n[nH]1	15	-17	-1	39	-4	-15	nt	nt	nt	nt
Cc1nc2ccccn2c1C(=O)N/N=C/c1cc(C)n(-c2ccc(Cl)cc2)c1C	16	-21	8	14	-5	-22	nt	nt	nt	nt
COc1ccc(S(=O)(=O)Nc2c(NC3CCCCC3)c3ccccc3oc2=O)cc1OC	51*	-22	13	14	-16	-9	12	32	8	13
CCOC(=O)c1c(NC(=O)COC(=O)CNC(=O)c2ccc(Cl)cc2Cl)sc(C(=O)N(C)C)c1C	-32	-17	1	10	nt	-17	nt	nt	nt	nt
Cc1ccc2nc(N=C(N)N)nc(C)c2c1	9	-6	0	8	-12	-12	nt	nt	nt	nt
CCN1C(=S)N[C@@H](c2cccc(F)c2)C(C(=O)OC)=C1C	0	-16	0	29	-2	-30	nt	nt	nt	nt
O=C(O)CCCC[n+]1ccccc1	-16	nt	2	nt	nt	nt	nt	nt	nt	nt
COc1ccc(-c2cn3c(C)c(C(=O)Nc4ccncc4)sc3n2)cc1	35	-1	9	3	-1	-28	nt	nt	nt	nt
COc1ccc(C(=O)Nc2ccc(N3CCN(C(=O)c4ccccc4C)CC3)cc2)cc1	65*	-7	10	21	5	-6	24*	37	14*	12
